Laboratory results from ChEMBL document CHEMBL1156197, “Design, synthesis and evaluation of novel 2-thiophen-5-yl-3H-quinazolin-4-one analogues as inhibitors of transcription factors NF-kappaB and AP-1 mediated transcriptional activation: Their possible utilization as anti-inflammatory and anti-cancer agents” (Bioorg Med Chem, 2010).

These compounds were tested on HEK293 (assay: Cytotoxicity against TNF-alpha-stimulated HEK293 cells at 10 uM treated 24 hrs before TNFalpha challenge measured after 20 to 24 hrs). Details: human, hek293, 10 µM.
Assay type: cell-based

SMILES | Activity
Cc1ccc(-n2c(-c3cc(-c4ccc(Cl)cc4)c(N4CCOCC4)s3)nc3ccccc3c2=O)cc1 | Non-toxic
Cc1ccccc1-n1c(-c2cc(-c3ccc(S(C)(=O)=O)cc3)c(N3CCOCC3)s2)nc2ccccc2c1=O | Non-toxic
Cc1cccc(-n2c(-c3cc(-c4ccc(S(C)(=O)=O)cc4)c(N4CCOCC4)s3)nc3ccccc3c2=O)c1 | Non-toxic
O=c1c2ccccc2nc(-c2cc(-c3ccc(Cl)cc3)c(N3CCOCC3)s2)n1-c1ccccc1 | Non-toxic
COc1ccccc1-n1c(-c2cc(-c3ccccc3)c(N3CCOCC3)s2)nc2ccccc2c1=O | Non-toxic
O=c1c2ccccc2nc(-c2cc(-c3ccccc3)c(N3CCOCC3)s2)n1-c1ccc(Cl)cc1 | Non-toxic
CC(=O)Nc1ccc(-c2cc(-c3nc4ccccc4c(=O)n3-c3ccccc3)sc2N2CCOCC2)cc1 | Non-toxic
CC(=O)Nc1ccc(-c2cc(-c3nc4ccccc4c(=O)n3-c3cccc(C)c3)sc2N2CCOCC2)cc1 | Non-toxic
O=c1c2ccccc2nc(-c2cc(-c3ccc(Cl)cc3)c(N3CCOCC3)s2)n1-c1ccc(Cl)cc1 | Non-toxic
COc1cccc(-n2c(-c3cc(-c4ccc(S(C)(=O)=O)cc4)c(N4CCOCC4)s3)nc3ccccc3c2=O)c1 | Non-toxic
CC(=O)Nc1ccc(-c2cc(-c3nc4ccccc4c(=O)n3-c3ccc(Cl)cc3)sc2N2CCOCC2)cc1 | Non-toxic
Cc1ccc(-n2c(-c3cc(-c4ccccc4)c(N4CCOCC4)s3)nc3ccccc3c2=O)cc1 | Non-toxic
Cc1ccc(-n2c(-c3cc(-c4ccc(S(C)(=O)=O)cc4)c(N4CCOCC4)s3)nc3ccccc3c2=O)cc1 | Non-toxic
CC(=O)c1ccc(-n2c(-c3cc(-c4ccc(Cl)cc4)c(N4CCOCC4)s3)nc3ccccc3c2=O)cc1 | Non-toxic
CSc1ccc(-c2cc(-c3nc4ccccc4c(=O)n3-c3ccccc3C)sc2N2CCOCC2)cc1 | Non-toxic
CC(=O)c1ccc(-n2c(-c3cc(-c4ccccc4)c(N4CCOCC4)s3)nc3ccccc3c2=O)cc1 | Non-toxic
O=c1c2ccccc2nc(-c2cc(-c3ccccc3)c(N3CCOCC3)s2)n1-c1ccccc1 | Non-toxic
Cc1cccc(-n2c(-c3cc(-c4ccc(Cl)cc4)c(N4CCOCC4)s3)nc3ccccc3c2=O)c1 | Non-toxic
CS(=O)(=O)c1ccc(-c2cc(-c3nc4ccccc4c(=O)n3-c3ccc(Cl)cc3)sc2N2CCOCC2)cc1 | Non-toxic

What follows are compounds tested against Transcription factor Jun (Homo sapiens) (UniProt P05412) (assay: Inhibition of AP-1 expressed in HEK293 cells assessed as PMA-stimulated transcriptional activation at 10 uM treated 24 hrs before PMA challenge measured after 20 to 24 hrs by luciferase reporter gene assay). Details: not given.
Transcription factor Jun (Homo sapiens), sequence (P05412 whole entry): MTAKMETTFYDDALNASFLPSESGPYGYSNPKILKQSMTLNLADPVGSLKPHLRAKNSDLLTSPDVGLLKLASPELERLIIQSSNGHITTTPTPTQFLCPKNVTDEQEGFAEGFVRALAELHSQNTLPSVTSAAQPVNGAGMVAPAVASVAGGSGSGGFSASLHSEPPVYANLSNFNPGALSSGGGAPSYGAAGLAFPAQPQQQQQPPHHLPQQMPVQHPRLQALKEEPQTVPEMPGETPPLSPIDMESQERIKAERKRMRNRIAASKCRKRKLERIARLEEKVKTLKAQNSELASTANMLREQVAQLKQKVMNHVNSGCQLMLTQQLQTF
Assay type: cell-based
In short: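 HEK-293 cells stably carrying a minimal-promoter luciferase construct with tandem AP-1 elements (TGACTAA) were plated at 5 × 10⁴ cells/well and held 24 h at 37 °C in 5% CO₂. Compounds in 0.1% DMSO (10 µM–1 nM) were added to replicate wells for 24 h. Cells were then stimulated with PMA for 20–24 h and read with Bright-Glo luminescence. Mean RLU was normalized to the maximal control; IC50 came from a six-point dose response.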

SMILES | inhibition [%]
Cc1ccc(-n2c(-c3cc(-c4ccc(Cl)cc4)c(N4CCOCC4)s3)nc3ccccc3c2=O)cc1 | 27
Cc1ccccc1-n1c(-c2cc(-c3ccc(S(C)(=O)=O)cc3)c(N3CCOCC3)s2)nc2ccccc2c1=O | 52
Cc1cccc(-n2c(-c3cc(-c4ccc(S(C)(=O)=O)cc4)c(N4CCOCC4)s3)nc3ccccc3c2=O)c1 | 48
O=c1c2ccccc2nc(-c2cc(-c3ccc(Cl)cc3)c(N3CCOCC3)s2)n1-c1ccccc1 | 0
COc1ccccc1-n1c(-c2cc(-c3ccccc3)c(N3CCOCC3)s2)nc2ccccc2c1=O | 0
O=c1c2ccccc2nc(-c2cc(-c3ccccc3)c(N3CCOCC3)s2)n1-c1ccc(Cl)cc1 | 23
CC(=O)Nc1ccc(-c2cc(-c3nc4ccccc4c(=O)n3-c3ccccc3)sc2N2CCOCC2)cc1 | 26
CC(=O)Nc1ccc(-c2cc(-c3nc4ccccc4c(=O)n3-c3cccc(C)c3)sc2N2CCOCC2)cc1 | 13
O=c1c2ccccc2nc(-c2cc(-c3ccc(Cl)cc3)c(N3CCOCC3)s2)n1-c1ccc(Cl)cc1 | 14
COc1cccc(-n2c(-c3cc(-c4ccc(S(C)(=O)=O)cc4)c(N4CCOCC4)s3)nc3ccccc3c2=O)c1 | 0
CC(=O)Nc1ccc(-c2cc(-c3nc4ccccc4c(=O)n3-c3ccc(Cl)cc3)sc2N2CCOCC2)cc1 | 17
Cc1ccc(-n2c(-c3cc(-c4ccccc4)c(N4CCOCC4)s3)nc3ccccc3c2=O)cc1 | 17
Cc1ccc(-n2c(-c3cc(-c4ccc(S(C)(=O)=O)cc4)c(N4CCOCC4)s3)nc3ccccc3c2=O)cc1 | 51
CC(=O)c1ccc(-n2c(-c3cc(-c4ccc(Cl)cc4)c(N4CCOCC4)s3)nc3ccccc3c2=O)cc1 | 7
CSc1ccc(-c2cc(-c3nc4ccccc4c(=O)n3-c3ccccc3C)sc2N2CCOCC2)cc1 | 13
CC(=O)c1ccc(-n2c(-c3cc(-c4ccccc4)c(N4CCOCC4)s3)nc3ccccc3c2=O)cc1 | 25
O=c1c2ccccc2nc(-c2cc(-c3ccccc3)c(N3CCOCC3)s2)n1-c1ccccc1 | 11
Cc1cccc(-n2c(-c3cc(-c4ccc(Cl)cc4)c(N4CCOCC4)s3)nc3ccccc3c2=O)c1 | 10
CS(=O)(=O)c1ccc(-c2cc(-c3nc4ccccc4c(=O)n3-c3ccc(Cl)cc3)sc2N2CCOCC2)cc1 | 7

Each compound was assayed on HEK293 (assay: Inhibition of NF-kappaB expressed in HEK293 cells assessed as inhibition of TNF-alpha-stimulated transcriptional activation at 10 uM treated 24 hrs before TNFalpha challenge measured after 20 to 24 hrs by luciferase reporter gene assay). Details: not given.
Assay type: cell-based
In short: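 Compounds in 0.1% DMSO (10 µM–1 nM) were added to replicate wells for 24 h. Cells were then stimulated with TNF-α for 20–24 h and read with Bright-Glo luciferase. Mean RLU was normalized to the maximal control; IC50 came from a six-point dose response.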

SMILES | inhibition [%]
Cc1ccc(-n2c(-c3cc(-c4ccc(Cl)cc4)c(N4CCOCC4)s3)nc3ccccc3c2=O)cc1 | 15
Cc1ccccc1-n1c(-c2cc(-c3ccc(S(C)(=O)=O)cc3)c(N3CCOCC3)s2)nc2ccccc2c1=O | 51
Cc1cccc(-n2c(-c3cc(-c4ccc(S(C)(=O)=O)cc4)c(N4CCOCC4)s3)nc3ccccc3c2=O)c1 | 20
O=c1c2ccccc2nc(-c2cc(-c3ccc(Cl)cc3)c(N3CCOCC3)s2)n1-c1ccccc1 | 0
COc1ccccc1-n1c(-c2cc(-c3ccccc3)c(N3CCOCC3)s2)nc2ccccc2c1=O | 0
O=c1c2ccccc2nc(-c2cc(-c3ccccc3)c(N3CCOCC3)s2)n1-c1ccc(Cl)cc1 | 0
CC(=O)Nc1ccc(-c2cc(-c3nc4ccccc4c(=O)n3-c3ccccc3)sc2N2CCOCC2)cc1 | 7
CC(=O)Nc1ccc(-c2cc(-c3nc4ccccc4c(=O)n3-c3cccc(C)c3)sc2N2CCOCC2)cc1 | 35
O=c1c2ccccc2nc(-c2cc(-c3ccc(Cl)cc3)c(N3CCOCC3)s2)n1-c1ccc(Cl)cc1 | 0
COc1cccc(-n2c(-c3cc(-c4ccc(S(C)(=O)=O)cc4)c(N4CCOCC4)s3)nc3ccccc3c2=O)c1 | 20
CC(=O)Nc1ccc(-c2cc(-c3nc4ccccc4c(=O)n3-c3ccc(Cl)cc3)sc2N2CCOCC2)cc1 | 0
Cc1ccc(-n2c(-c3cc(-c4ccccc4)c(N4CCOCC4)s3)nc3ccccc3c2=O)cc1 | 0
Cc1ccc(-n2c(-c3cc(-c4ccc(S(C)(=O)=O)cc4)c(N4CCOCC4)s3)nc3ccccc3c2=O)cc1 | 55
CC(=O)c1ccc(-n2c(-c3cc(-c4ccc(Cl)cc4)c(N4CCOCC4)s3)nc3ccccc3c2=O)cc1 | 0
CSc1ccc(-c2cc(-c3nc4ccccc4c(=O)n3-c3ccccc3C)sc2N2CCOCC2)cc1 | 15
CC(=O)c1ccc(-n2c(-c3cc(-c4ccccc4)c(N4CCOCC4)s3)nc3ccccc3c2=O)cc1 | 0
O=c1c2ccccc2nc(-c2cc(-c3ccccc3)c(N3CCOCC3)s2)n1-c1ccccc1 | 0
Cc1cccc(-n2c(-c3cc(-c4ccc(Cl)cc4)c(N4CCOCC4)s3)nc3ccccc3c2=O)c1 | 28
CS(=O)(=O)c1ccc(-c2cc(-c3nc4ccccc4c(=O)n3-c3ccc(Cl)cc3)sc2N2CCOCC2)cc1 | 0
